Source: ChEMBL document CHEMBL3425447, “Discovery of Orally Available Runt-Related Transcription Factor 3 (RUNX3) Modulators for Anticancer Chemotherapy by Epigenetic Activation and Protein Stabilization” (J Med Chem, 2015)

Experiments:
[1] = Growth inhibition of human HCT15 cells after 5 days by sulforhodamine B assay; assay type: functional; settings: HCT-15, 120 h
Histone deacetylase = assay: Inhibition of HDAC in human HeLa cell nuclear extract using Fluor de Lys as substrate incubated with compound for 30 mins by microtiter-plate reading flourimeter analysis; assay type: protein assay
[2] = Growth inhibition of human NUGC3 cells after 5 days by sulforhodamine B assay; assay type: functional; settings: NUGC-3, 120 h
MDA-MB-231 = assay: Growth inhibition of human MDA-MB-231 cells after 5 days by sulforhodamine B assay; assay type: functional; settings: MDA-MB-231, 120 h
NCI-H23 = assay: Growth inhibition of human NCI-H23 cells after 5 days by sulforhodamine B assay; assay type: functional; settings: NCI-H23, 120 h
ACHN = assay: Growth inhibition of human ACHN cells after 5 days by sulforhodamine B assay; assay type: functional; settings: 120 h
[3] = Growth inhibition of human PC3 cells after 5 days by sulforhodamine B assay; assay type: functional; settings: PC-3, 120 h
C2C12 = assay: Induction of RUNX transcriptional activation in mouse C2C12-6xOSE2 cells at 1 uM after 24 hrs by luciferase reporter assay relative to FGF-2; assay type: functional
Outline: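 C2C12-6xOSE stable cells grown in DMEM with 10% FBS at 37°C, 5% CO2. Seeded at 1 × 10^4 cells/well; next day treated with compound or FGF-2 (1 µM each). After 24 h, luciferase measured with Bright-Glo. Activity expressed as percent of the FGF-2 positive-control response.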

HEK293 [4] = assay: Induction of myc-tagged RUNX3 acetylation in human HEK293 cells assessed as RUNX3 level at 1 uM after 24 hrs by immunoprecipitation analysis relative to TSA; assay type: functional
Outline: (§1)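 HEK293 cells (DMEM, 10% FBS) transfected with myc-RUNX3 vector using Lipofectamine 2000. Next day treated at 1 µM for 24 h. Lysates (HEPES pH 7.5, NP-40 buffer) immunoprecipitated with anti-myc antibody and protein G beads at 4°C. Immunoprecipitates western-blotted with anti-acetylated lysine antibody; relative acetylated RUNX3 quantified.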

[5] = Metabolic stability in mouse liver microsomes assessed as compound remaining at 1 uM after 30 mins byLC-ESI/MS/MS analysis in presence of NADPH; assay type: ADME; settings: read-out: Stability
Outline: (§2)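 Compound at 1 µM incubated in triplicate with pooled mouse liver microsomes (0.5 mg/ml final) in 0.1 M potassium phosphate, pH 7.4, at 37°C, with or without 1 mM NADPH. Reactions stopped at 0 and 30 min with ice-cold acetonitrile containing internal standard. After centrifugation, supernatant analyzed by LC-ESI/MS/MS; percent remaining from analyte/IS peak-area ratios. Buspirone served as positive control.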

HEK293 [6] = assay: Induction of myc-tagged RUNX3 acetylation in human HEK293 cells assessed as acetylated RUNX3 level at 1 uM after 24 hrs by immunoprecipitation analysis relative to TSA; assay type: functional; outline: as §1
[7] = Metabolic stability in mouse liver microsomes assessed as compound remaining at 1 uM after 30 mins by LC-ESI/MS/MS analysis in absence of NADPH; assay type: ADME; settings: read-out: Stability; outline: as §2

IC50 (Histone deacetylase) | GI50 (MDA-MB-231) | GI50 (NCI-H23) | GI50 (ACHN) | remaining at 0.5 h, 1 µM [5] | remaining at 0.5 h, 1 µM [7] | SMILES | GI50 [1] | GI50 [2] | GI50 [3] | Activity (C2C12) | fold change (FC) (HEK293 [4]) | fold change (FC) (HEK293 [6])
230 nM | 6950 nM | 4960 nM | 3240 nM |  |  | CCc1ccccc1Cn1cccc(/C=C/C(=O)NO)c1=O | 3930 nM | 5410 nM | 5020 nM | 52.3% |  | 
70 nM | 720 nM | 690 nM | 700 nM | 11.1% | 96.5% | CCc1ccc(CCn2cccc(/C=C/C(=O)NO)c2=O)cc1 | 690 nM | 740 nM | 530 nM | 106% | 0.4 | 0.2
110 nM | 840 nM | 910 nM | 700 nM | 28.3% | 103% | CC(C)(C)c1ccc(CCn2cccc(/C=C/C(=O)NO)c2=O)cc1 | 710 nM | 470 nM | 500 nM | 104.7% | 1.2 | 0.1
90 nM | 2590 nM | 2810 nM | 2800 nM |  |  | CC(C)(C)c1ccc(Cn2cccc(/C=C/C(=O)NO)c2=O)cc1 | 2400 nM | 1820 nM | 3040 nM | 46.4% |  | 
140 nM | 1360 nM | 1310 nM | 980 nM |  |  | COc1ccc(CCCn2cccc(/C=C/C(=O)NO)c2=O)cc1 | 900 nM | 970 nM | 1780 nM | 97.6% |  | 
420 nM | 4920 nM | 3010 nM | 9490 nM |  |  | O=C(/C=C/c1cccn(Cc2ccncc2)c1=O)NO | > 10000 nM | 9190 nM | 9170 nM | 69.1% |  | 
> 10000 nM | > 10000 nM | > 10000 nM | > 10000 nM |  |  | O=C(/C=C/c1cccn(CCc2ccncc2)c1=O)NO | > 10000 nM | > 10000 nM | > 10000 nM | 19.6% |  | 
380 nM | 6260 nM | 5300 nM | 4730 nM |  |  | COc1ccc(Cn2cccc(/C=C/C(=O)NO)c2=O)cc1 | 4520 nM | 3880 nM | 4700 nM | 84.6% |  | 
310 nM | 2880 nM | 2150 nM | 1710 nM |  |  | CCc1ccc(CCCn2cccc(/C=C/C(=O)NO)c2=O)cc1 | 1060 nM | 1740 nM | 1850 nM | 14.3% |  | 
 |  |  |  |  |  | O=C(CCCCCCC(=O)Nc1ccccc1)NO [VORINOSTAT] |  |  |  | 80.2% |  | 
190 nM | 1590 nM | 2300 nM | 1530 nM |  |  | O=C(/C=C/c1cccn(Cc2ccccc2Br)c1=O)NO | 2400 nM | 1660 nM | 2880 nM | 86% |  | 
380 nM | 3070 nM | 3040 nM | 3030 nM |  |  | O=C(/C=C/c1cccn(Cc2cccc(Br)c2)c1=O)NO | 2730 nM | 2780 nM | 4840 nM | 91.6% |  | 
160 nM | 4900 nM | 3300 nM | 2000 nM |  |  | O=C(/C=C/c1cccn(CCc2cccc(Br)c2)c1=O)NO | 7290 nM | 1990 nM | 3580 nM | 74% |  | 
360 nM | 6390 nM | 3040 nM | 2140 nM |  |  | O=C(/C=C/c1cccn(CCc2ccc(Br)cc2)c1=O)NO | 8600 nM | 2830 nM | 4840 nM | 53.5% |  | 
380 nM | 2230 nM | 1780 nM | 1830 nM |  |  | CC(C)(C)c1ccc(CCCn2cccc(/C=C/C(=O)NO)c2=O)cc1 | 1420 nM | 1310 nM | 1480 nM | 34.4% |  | 
570 nM | > 10000 nM | 5210 nM | > 10000 nM |  |  | O=C(/C=C/c1cccn(CCCc2cccnc2)c1=O)NO | > 10000 nM | > 10000 nM | > 10000 nM | 30% |  | 
460 nM | > 10000 nM | > 10000 nM | 6440 nM |  |  | O=C(/C=C/c1cccn(Cc2ccccn2)c1=O)NO | > 10000 nM | > 10000 nM | 10200 nM | 35.6% |  | 
210 nM | 4380 nM | 4880 nM | 4190 nM |  |  | O=C(/C=C/c1cccn(CCCc2ccc(Br)cc2)c1=O)NO | 7450 nM | 4020 nM | 3970 nM | 53.8% |  | 
320 nM | 3890 nM | 4920 nM | 3590 nM |  |  | CCOc1ccccc1CCn1cccc(/C=C/C(=O)NO)c1=O | 6060 nM | 3920 nM | 4920 nM | 30.9% |  | 
100 nM | 2490 nM | 3000 nM | 1480 nM |  |  | O=C(/C=C/c1cccn(Cc2ccc(Br)cc2)c1=O)NO | 4310 nM | 2110 nM | 1880 nM | 99.2% |  | 
3940 nM | > 10000 nM | > 10000 nM | > 10000 nM |  |  | O=C(/C=C/c1cccn(CCc2ccccn2)c1=O)NO | > 10000 nM | > 10000 nM | > 10000 nM | 26.7% |  | 
70 nM | 6940 nM | 5060 nM | 2930 nM |  |  | COc1cccc(CCn2cccc(/C=C/C(=O)NO)c2=O)c1 | > 10000 nM | 2910 nM | 5870 nM | 53.8% |  | 
300 nM | 10000 nM | 6700 nM | 4160 nM |  |  | O=C(/C=C/c1cccn(Cc2cccnc2)c1=O)NO | 7510 nM | 5940 nM | 5330 nM | 32.3% |  | 
100 nM | 3680 nM | 2350 nM | 1540 nM |  |  | CCc1ccc(Cn2cccc(/C=C/C(=O)NO)c2=O)cc1 | 1860 nM | 1670 nM | 2070 nM | 74.3% |  | 
480 nM | 2890 nM | 1880 nM | 1920 nM | 24.2% |  | O=C(/C=C/c1cccn(CCCc2ccccc2Br)c1=O)NO | 1580 nM | 1500 nM | 1860 nM | 162.8% |  | 
120 nM | 1740 nM | 1810 nM | 940 nM |  |  | CCOc1cccc(CCn2cccc(/C=C/C(=O)NO)c2=O)c1 | 920 nM | 1420 nM | 1340 nM | 76.9% |  | 

SMILES | IC50 (Histone deacetylase) | GI50 (MDA-MB-231) | GI50 (NCI-H23) | GI50 (ACHN) | remaining at 0.5 h, 1 µM [5] | remaining at 0.5 h, 1 µM [7] | GI50 [1] | GI50 [2] | GI50 [3] | Activity (C2C12) | fold change (FC) (HEK293 [4]) | fold change (FC) (HEK293 [6])
O=C1CC2(CCCC2)CC(=O)N1CCCCN1CCN(c2ncccn2)CC1 [BUSPIRONE] |  |  |  |  | 0.4% | 101% |  |  |  |  |  | 
